Assay results from ChEMBL document CHEMBL3792365, “Dioxol and dihydrodioxin analogs of 2- and 3-phenylacetonitriles as potent anti-cancer agents with nanomolar activity against a variety of human cancer cells” (2016).

Columns and labels:
Format in all cases: functional
[1] = Growth inhibition of human MOLT4 cells after 48 hrs by sulforhodamine B assay; details: MOLT-4, 48 h
In short: (§1)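 Five-dose concentration series run across a panel of 60 human tumour cell lines. GI50 is taken as the drug concentration giving a 50% reduction in net protein increase relative to untreated control cells.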

KM12 [2] = test: Growth inhibition of human KM12 cells at 10 uM after 48 hrs by sulforhodamine B assay; details: KM12, 48 h, values are per cent of control
786-0 = test: Growth inhibition of human 786-0 cells after 48 hrs by sulforhodamine B assay; details: 786-0, 48 h
In short: (§2)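 Five-dose testing against a 60-line human tumor cell panel. GI50 is the drug concentration giving a 50% reduction in net protein increase relative to untreated control cells.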

[3] = Growth inhibition of human OVCAR4 cells after 48 hrs by sulforhodamine B assay; details: OVCAR-4, 48 h; in short: as §1
[4] = Growth inhibition of human UACC257 cells at 10 uM after 48 hrs by sulforhodamine B assay; details: UACC-257, 48 h, values are per cent of control
[5] = Growth inhibition of human SF295 cells after 48 hrs by sulforhodamine B assay; details: SF-295, 48 h; in short: as §1
MDA-MB-435 = test: Growth inhibition of human MDA-MB-435 cells after 48 hrs by sulforhodamine B assay; details: MDA-MB-435, 48 h; in short: as §2
[6] = Growth inhibition of human RPMI8226 cells at 10 uM after 48 hrs by sulforhodamine B assay; details: RPMI-8226, 48 h, values are per cent of control
MDA-MB-231 [7] = test: Growth inhibition of human MDA-MB-231 cells at 10 uM after 48 hrs by sulforhodamine B assay; details: MDA-MB-231, 48 h, values are per cent of control
HT-29 = test: Growth inhibition of human HT-29 cells at 10 uM after 48 hrs by sulforhodamine B assay; details: HT-29, 48 h, values are per cent of control
MCF7 = test: Growth inhibition of human MCF7 cells at 10 uM after 48 hrs by sulforhodamine B assay; details: MCF7, 48 h, values are per cent of control
[8] = Growth inhibition of human SW620 cells after 48 hrs by sulforhodamine B assay; details: SW-620, 48 h; in short: as §1
Malme-3M = test: Growth inhibition of human MALME-3M cells at 10 uM after 48 hrs by sulforhodamine B assay; details: values are per cent of control
[9] = Growth inhibition of human OVCAR8 cells at 10 uM after 48 hrs by sulforhodamine B assay; details: OVCAR-8, 48 h, values are per cent of control
[10] = Growth inhibition of human UO31 cells at 10 uM after 48 hrs by sulforhodamine B assay; details: UO-31, 48 h, values are per cent of control
MDA-MB-231 [11] = test: Growth inhibition of human MDA-MB-231 cells after 48 hrs by sulforhodamine B assay; details: MDA-MB-231, 48 h; in short: as §2
SR = test: Growth inhibition of human SR cells after 48 hrs by sulforhodamine B assay; in short: as §1
[12] = Growth inhibition of human UACC62 cells after 48 hrs by sulforhodamine B assay; details: UACC-62, 48 h
In short: (§3)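 Five-dose testing across the 60-line human tumour cell panel. GI50 is the drug concentration that gives a 50% reduction in net protein increase relative to control cells.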

[13] = Growth inhibition of human BT549 cells at 10 uM after 48 hrs by sulforhodamine B assay; details: BT-549, 48 h, values are per cent of control
NCI-H522 = test: Growth inhibition of human NCI-H522 cells after 48 hrs by sulforhodamine B assay; details: NCI-H522, 48 h; in short: as §1
[14] = Growth inhibition of human HCC2998 cells after 48 hrs by sulforhodamine B assay; details: HCC 2998, 48 h; in short: as §2
SK-MEL-5 = test: Growth inhibition of human SK-MEL-5 cells at 10 uM after 48 hrs by sulforhodamine B assay; details: SK-MEL-5, 48 h, values are per cent of control
[15] = Growth inhibition of human OVCAR3 cells after 48 hrs by sulforhodamine B assay; details: OVCAR-3, 48 h; in short: as §1
[16] = Growth inhibition of human PC3 cells after 48 hrs by sulforhodamine B assay; details: PC-3, 48 h; in short: as §1
A549 [17] = test: Growth inhibition of human A549/ATCC cells after 48 hrs by sulforhodamine B assay; details: A549, 48 h; in short: as §2
CCRF-CEM [18] = test: Growth inhibition of human CCRF-CEM cells after 48 hrs by sulforhodamine B assay; in short: as §2
[19] = Growth inhibition of human LOXIMVI cells at 10 uM after 48 hrs by sulforhodamine B assay; details: LOX IMVI, values are per cent of control
KM12 [20] = test: Growth inhibition of human KM12 cells after 48 hrs by sulforhodamine B assay; details: KM12, 48 h; in short: as §2
[21] = Growth inhibition of human SNB19 cells after 48 hrs by sulforhodamine B assay; details: SNB-19, 48 h; in short: as §1
[22] = Growth inhibition of human HOP62 cells after 48 hrs by sulforhodamine B assay; details: HOP-62, 48 h; in short: as §2
A549 [23] = test: Growth inhibition of human A549/ATCC cells at 10 uM after 48 hrs by sulforhodamine B assay; details: A549, 48 h, values are per cent of control
ACHN = test: Growth inhibition of human ACHN cells after 48 hrs by sulforhodamine B assay; in short: as §2
[24] = Growth inhibition of human SNB75 cells after 48 hrs by sulforhodamine B assay; details: SNB-75, 48 h; in short: as §1
[25] = Growth inhibition of human OVCAR3 cells at 10 uM after 48 hrs by sulforhodamine B assay; details: OVCAR-3, 48 h, values are per cent of control
[26] = Growth inhibition of human UO31 cells after 48 hrs by sulforhodamine B assay; details: UO-31, 48 h; in short: as §3
[27] = Growth inhibition of human PC3 cells at 10 uM after 48 hrs by sulforhodamine B assay; details: PC-3, 48 h, values are per cent of control
SK-MEL-2 = test: Growth inhibition of human SK-MEL-2 cells after 48 hrs by sulforhodamine B assay; details: SK-MEL-2, 48 h; in short: as §1
MDA-MB-468 = test: Growth inhibition of human MDA-MB-468 cells after 48 hrs by sulforhodamine B assay; details: MDA-MB-468, 48 h; in short: as §2
CCRF-CEM [28] = test: Growth inhibition of human CCRF-CEM cells at 10 uM after 48 hrs by sulforhodamine B assay; details: values are per cent of control
[29] = Growth inhibition of human HL-60(TB) cells at 10 uM after 48 hrs by sulforhodamine B assay; details: HL-60, 48 h, values are per cent of control
[30] = Growth inhibition of human MOLT4 cells at 10 uM after 48 hrs by sulforhodamine B assay; details: MOLT-4, 48 h, values are per cent of control
[31] = Growth inhibition of human HOP92 cells at 10 uM after 48 hrs by sulforhodamine B assay; details: HOP-92, 48 h, values are per cent of control

SMILES: N#C/C(=C\c1cccc2ccccc12)c1ccc2c(c1)OCO2
- GI50 [1]: 4.99 µM
- growth, % of control at 10 µM (KM12 [2]): 39.2%
- GI50 (786-0): 5.62 µM
- GI50 [3]: 8.25 µM
- growth, % of control at 10 µM [4]: 103%
- GI50 [5]: 2.96 µM
- GI50 (MDA-MB-435): 0.43 µM
- growth, % of control at 10 µM [6]: 77%
- growth, % of control at 10 µM (MDA-MB-231 [7]): 48.3%
- growth, % of control at 10 µM (HT-29): 23.5%
- growth, % of control at 10 µM (MCF7): 26.1%
- GI50 [8]: 3.72 µM
- growth, % of control at 10 µM (Malme-3M): 73.3%
- growth, % of control at 10 µM [9]: 99%
- growth, % of control at 10 µM [10]: 80.3%
- GI50 (MDA-MB-231 [11]): 5.11 µM
- GI50 (SR): 1.6 µM
- GI50 [12]: 2.63 µM
- growth, % of control at 10 µM [13]: 51.8%
- GI50 (NCI-H522): 2.89 µM
- GI50 [14]: 11 µM
- growth, % of control at 10 µM (SK-MEL-5): 66.2%
- GI50 [15]: 4.18 µM
- GI50 [16]: 5.52 µM
- GI50 (A549 [17]): 5 µM
- GI50 (CCRF-CEM [18]): 3.65 µM
- growth, % of control at 10 µM [19]: 65.2%
- GI50 (KM12 [20]): 3.77 µM
- GI50 [21]: 6.29 µM
- GI50 [22]: 3.77 µM
- growth, % of control at 10 µM (A549 [23]): 55.9%
- GI50 (ACHN): 4.52 µM
- GI50 [24]: 2.45 µM
- growth, % of control at 10 µM [25]: 46.8%
- GI50 [26]: 6.48 µM
- growth, % of control at 10 µM [27]: 80.1%
- GI50 (SK-MEL-2): 3.18 µM
- GI50 (MDA-MB-468): 2.11 µM
- growth, % of control at 10 µM (CCRF-CEM [28]): 52.3%

SMILES: N#C/C(=C\c1cc2ccccc2s1)c1ccc2c(c1)OCO2
- GI50 [1]: 0.07 µM
- growth, % of control at 10 µM (KM12 [2]): 6%
- GI50 (786-0): 0.88 µM
- GI50 [3]: 1.27 µM
- growth, % of control at 10 µM [4]: 72.8%
- GI50 [5]: 0.04 µM
- GI50 (MDA-MB-435): 0.02 µM
- growth, % of control at 10 µM [6]: 9.3%
- growth, % of control at 10 µM (MDA-MB-231 [7]): 24.3%
- growth, % of control at 10 µM (HT-29): 5%
- growth, % of control at 10 µM (MCF7): 16.3%
- growth, % of control at 10 µM [29]: 0.5%
- GI50 [8]: 0.05 µM
- growth, % of control at 10 µM (Malme-3M): 55.1%
- growth, % of control at 10 µM [9]: 14%
- growth, % of control at 10 µM [10]: 34.9%
- GI50 (MDA-MB-231 [11]): 0.18 µM
- GI50 (SR): 0.03 µM
- GI50 [12]: 0.06 µM
- growth, % of control at 10 µM [13]: 56.4%
- GI50 (NCI-H522): 0.02 µM
- GI50 [14]: 0.27 µM
- growth, % of control at 10 µM (SK-MEL-5): 16.6%
- GI50 [15]: 0.04 µM
- GI50 [16]: 0.06 µM
- GI50 (A549 [17]): 0.09 µM
- GI50 (CCRF-CEM [18]): 0.05 µM
- growth, % of control at 10 µM [19]: 19.9%
- GI50 (KM12 [20]): 0.05 µM
- GI50 [21]: 0.23 µM
- GI50 [22]: 0.07 µM
- growth, % of control at 10 µM (A549 [23]): 17.2%
- GI50 (ACHN): 0.06 µM
- GI50 [24]: 0.02 µM
- growth, % of control at 10 µM [25]: -29.5%
- GI50 [26]: 0.08 µM
- growth, % of control at 10 µM [27]: 25.8%
- GI50 (SK-MEL-2): 0.04 µM
- growth, % of control at 10 µM [30]: 17.4%
- GI50 (MDA-MB-468): 0.38 µM
- growth, % of control at 10 µM [31]: 60.8%
- growth, % of control at 10 µM (CCRF-CEM [28]): 16.8%
